# Screening results (PubChem BioAssay)
# HIV Env fusion: blocks HIV Env-driven cell-cell fusion | HeLa-JRFL Env/CEM21 cell fusion, luciferase | inhibition, % at 12.3 µM | hit rate 1.1% among 360,000 | AID 651610;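 active means mean replicate inhibition score of at least 50 and every replicate individually at or above 50; inconclusive means only one of the two criteria met; inactive means mean below 50 and not all replicates reaching 50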
# miR122 inh: blocks miR-122 activity in Huh7 sensor cells. AID 602342. hit rate 0.3% among 340,000. activation (reporter increase), % at 12.5 µM. Huh7 miR-122 Renilla luciferase sensor, 48 h; neutral wells = 0, positive control = 100;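 active means mean replicate activation score at least 90 and every replicate individually at or above 90; inconclusive means only one of the two criteria met; inactive means neither criterion met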;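 further: higher luciferase means less miR-122 activity so hits act as miR-122 inhibitors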
# FN deposit inh: fibronectin deposition inhibition | AH1F fibroblasts, Alexa488-fibronectin deposition fluorescence, overnight | inhibition, % at 12.6 µM | hit rate 0.086% among 350,000;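 active means mean inhibition across replicates of 30% or more, regardless of how many single replicates reach that level; inconclusive means mean under 30% yet at least half of replicates reach 30%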
#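 Material – AH1F fibroblast monolayer, labelled fibronectin deposition · Reagent – labelled fibronectin 24 nM · Timing – 1 h adhesion, overnight exposure · Measured by – fluorescence at 485 nm excitation, 525 nm emission · Read-out – inhibition of fibronectin deposition signal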
# Ecoli rRNA inh: inhibitors of bacterial rRNA selective over humanized ribosomes. E. coli WT GFP vs humanized-ribosome RFP mutants, fluorescence, 24 h; active compounds read low; DMSO median 0, no signal -100. GFP signal change (wild-type ribosome), % (concentration not given with the values). hit rate 1.6% among 350,000. AID 720706;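 active means significant combined selectivity score with lowered wild-type GFP, culture density cut under 30%, mutant RFP and density less affected; inactive means any of these conditions unmet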
# Vif imaging: blocks HIV Vif function; HEK293T cells, Vif self-association by quenched fluorescence, imaging, 24 h; inhibition, % at 7.49 µM; hit rate 0.35% among 340,000; in the data active means inhibition above about 50%, passing the limit was not always enough; inconclusive means no clear call, values can overlap the other calls; inactive means below about 31%
# S100A4 MyoIIA: blocks human S100A4 binding to myosin IIA peptide. S100A4/TAMRA-MyoIIA peptide fluorescence polarization. hit rate 0.14% among 360,000. P26447. inhibition, % at 10.7 µM;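 active means mean inhibition of at least 70% across replicates, with every replicate also reaching that level; inconclusive means mean inhibition reaches 70% but some replicates fall short; inactive means mean inhibition below 70%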
# Target sequence (P26447 whole entry, looked up): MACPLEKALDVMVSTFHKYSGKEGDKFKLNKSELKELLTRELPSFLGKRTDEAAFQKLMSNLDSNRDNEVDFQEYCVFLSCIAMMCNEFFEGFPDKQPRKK
#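 Test system – S100A4 monomer (human) · Compound – single-point compound testing · Schedule – 5 min incubation before reading · Probe or stimulus – TAMRA-labelled myosin IIA heavy-chain peptide probe, 5 nM · Benchmarks – neutral control DMSO, positive control TFP · Medium – Calcium-containing HEPES buffer, pH 7.2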
# Hits are given with their value; – = inactive; ? = inconclusive; · = no result given; [ ] = remark or other dose. Most compounds without a hit are left out; they make up all but 2.6% or so of the library.
SMILES,HIV Env fusion,miR122 inh,FN deposit inh,Ecoli rRNA inh,Vif imaging,S100A4 MyoIIA
CC(=O)CCc1oc2ccccc2c1-c1ccccc1,–,–,–,-34,–,–
CCOc1ccc(NC(=S)NNC(=O)c2ccc(Br)cc2)cc1,–,·,–,-15,–,–
C[C@@H]1CCCCO[C@@H](CN(C)C(=O)Nc2cccc3ccccc23)[C@H](C)CN([C@@H](C)CO)C(=O)c2cc(NC(=O)Nc3cccc4ccccc34)ccc2O1,–,·,–,–,·,–
CC(C)CC#Cc1ccc2c(c1)O[C@H](CN(C)Cc1ccccn1)[C@H](C)CN([C@@H](C)CO)S2(=O)=O,–,–,–,–,·,–
C[C@@H]1CN([C@H](C)CO)C(=O)c2c(c3ccccc3n2C)-c2ccccc2CO[C@H]1CN(C)Cc1cccc(C(F)(F)F)c1,·,·,–,–,·,–
CC(C)Cc1ccc(S(=O)(=O)Nc2ccc3[nH]c(=O)[nH]c3c2)cc1,–,–,–,-25.5,–,–
N#CC12COC3(CCCCC3C1(C#N)C#N)OC2=N (stereo not given),–,·,–,–,–,78.8
COCC(C)n1c(SCC(=O)NNC(=O)c2ccccc2)nc2ccccc2c1=O (stereo not given),–,–,–,·,–,–
O=C(C[C@@H]1C=C[C@@H](NC(=O)Nc2ccc3c(c2)OCO3)[C@@H](CO)O1)NCc1ccc(F)cc1,–,·,·,–,·,–
Cc1cc(/C=C2\SC(=S)NC2=O)c(C)n1-c1ccc(O)cc1,–,·,–,-24,–,–
C[C@H](CO)N1C[C@H](C)[C@H](CN(C)Cc2ccccc2)OCCCC[C@H](C)Oc2ccc(NC(=O)Nc3cccc4ccccc34)cc2C1=O,113.8[16.7 µM],–,–,–,·,–
COc1ccc(OC)c(N(CC(=O)N2CCC(C)CC2)S(=O)(=O)c2ccc(OC)c(OC)c2)c1,–,–,–,·,–,·
CCCNC(=O)N1CCC2(CC1)CN(C(=O)c1ccncc1)[C@@H](CO)c1[nH]c3cc(OC)ccc3c12,·,·,·,–,·,·
OCC(CCc1c[nH]c2ccccc12)c1c[nH]c2ccccc12 (stereo not given),–,·,–,–,·,–
O=S1(=O)c2ccc(Br)cc2N2CCC[C@@H]2CN1Cc1ccc(Cl)cc1,–,–,–,–,–,–
CCCNC(=O)N1C[C@@H]2N[C@H](C1)C2c1ccc(-c2cccc(OC)c2)cc1 (stereo not given in full),·,·,–,–,·,–
c1ccc(CNc2nc(N3CCN(Cc4ccccc4)CC3)nc3ccccc23)cc1,–,–,–,-43,·,–
CCN(CC)c1ccc(N=Cc2ccc([N+](=O)[O-])o2)cc1,–,·,–,·,–,–
Cc1noc(C)c1NC(=O)N(C)C[C@H]1OCCCC[C@H](C)Oc2ccc(NS(=O)(=O)c3ccc(F)cc3)cc2C(=O)N([C@H](C)CO)C[C@@H]1C,–,–,–,–,·,134.2
COC(=O)C1=C(C(=O)OC)[C@]2([C@H]3CCCCN[C@@H](Cc4ccccc4)C(=O)N3Cc3ccccc3)C=C[C@H]1O2,65.2,·,–,–,·,–
O=C(c1cccc(S(=O)(=O)NCc2ccccc2)c1)N1CCN(c2ccccc2)CC1,–,·,–,·,–,–
OC[C@@H]1[C@@H](c2ccc(F)cc2)C(c2ccccc2)=NN1c1ccccc1,–,–,·,–,·,–
Cc1cc(C)c(C(=O)COC(=O)CNC(=O)c2ccccc2C)c(C)c1,·,·,–,–,–,111.2
C/C=C/c1ccc(OCCOc2cc(C=O)ccc2OC)c(OC)c1,·,·,–,·,–,·
Cc1ccc(C)c(NC2=C(Cl)C(=O)OC2OC(=O)c2ccco2)c1 (stereo not given),·,–,·,-28,–,–
SMILES,HIV Env fusion,miR122 inh,FN deposit inh,Ecoli rRNA inh,Vif imaging,S100A4 MyoIIA
C[C@@H]1CCCCO[C@H](CN(C)CC2CC2)[C@@H](C)CN([C@@H](C)CO)C(=O)c2cc(NS(=O)(=O)c3cccs3)ccc2O1,–,–,·,–,·,·
CC(C)NC(=O)N(C)C[C@@H]1Oc2c(NC(=O)C3CCOCC3)cccc2C(=O)N([C@H](C)CO)C[C@H]1C,–,–,·,–,·,–
CC(=O)C1=C(C)NC(=S)NC1c1ccccc1 (stereo not given),74,·,–,–,·,–
O=[N+]([O-])c1ccccc1CNC(Cc1ccccc1)c1ccccc1 (stereo not given),·,–,·,-30,–,–
O=C(Nc1nc(-c2ccc3c(c2)OCCO3)cs1)C1CCCC1,–,·,–,-34,–,–
Cc1cc(NC(=S)Nc2cccnc2)ccc1Br,–,–,–,-46,–,–
O=C(C[C@H]1C[C@H]2c3cc(NS(=O)(=O)c4ccc(F)cc4)ccc3O[C@H]2[C@H](CO)O1)NCC1CC1,–,–,–,–,·,·
C[C@H](CO)N1C[C@H](C)[C@@H](CN(C)C(=O)c2ccccc2)OCCCC[C@H](C)Oc2ccc(NS(=O)(=O)c3ccc(Cl)cc3)cc2C1=O,–,–,–,–,·,–
COc1ccc(NC(=O)Nc2ccc3c(c2)C(=O)N([C@H](C)CO)C[C@@H](C)[C@@H](CN(C)C(=O)CCC(F)(F)F)OCCCC[C@H](C)O3)cc1,–,–,·,–,·,–
C[C@H]1CN([C@@H](C)CO)C(=O)c2cc(NS(C)(=O)=O)ccc2O[C@@H]1CN(C)Cc1ccc(Cl)c(Cl)c1,61.7[16.7 µM],–,·,–,·,–
CN(CCCNC(=O)c1cc2c(=O)[nH]c3ccccc3c2n1C)Cc1ccccc1,59,·,–,–,–,–
C=CCC[C@@H](Cc1ccc(F)cc1)C(=O)OC[C@H](Cc1c[nH]c2ccccc12)NC(=O)[C@@H](CC=C)CC(=O)N[C@H](CO)Cc1ccccc1,–,–,–,–,·,–
COc1ccc(Cl)cc1S(=O)(=O)NCc1cccnc1,–,120,–,·,–,·
COc1cc(-c2cc(=O)c3c(O)c(OC)c(OC)cc3o2)cc(OC)c1O,·,–,·,·,89.0,–
c1ccc(-c2cn3nc(-c4ccccc4)c(-c4ccccc4)nc3n2)cc1,–,–,–,·,157,·
COc1cccc(NC(=O)N[C@H]2C=C[C@H](CC(=O)N3CCCCC3)O[C@H]2CO)c1,–,·,·,–,·,–
O=C(N/N=C/c1cccc(Oc2ccccc2)c1)c1ccccc1Br,·,–,·,-28,–,–
CCN(CC)C(=O)CC(c1ccc(N(C)C)cc1)c1c(OC)cc(OC)c2ccc(=O)oc12 (stereo not given),–,–,–,–,–,–
COc1ccc(S(=O)(=O)N(C)C[C@@H]2Oc3ccc(NC(=O)Nc4ccc5c(c4)OCO5)cc3C(=O)N([C@H](C)CO)C[C@@H]2C)cc1,75.5[16.7 µM],–,–,–,·,–
CCN(CC)c1ccc(C(=C2C=CC(=[N+](CC)CC)C=C2)c2ccccc2)cc1,81,·,38,-56,–,–
C[C@H](CO)N1C[C@H](C)[C@H](CN(C)C(=O)NC2CCCCC2)Oc2ncc(/C=C/c3ccccc3)cc2C1=O,–,–,–,–,·,–
O=C(c1ccccc1)N(CCCn1ccnc1)C(c1ccccc1)c1nc2ccccc2[nH]1 (stereo not given),–,–,–,–,·,–
COC(=O)[C@@H](CC(C)C)N(Cc1ccccc1)S(=O)(=O)N(Cc1ccccc1)[C@@H](CC(C)C)C(=O)OC,85,–,–,–,–,–
